Results taken from ChEMBL document CHEMBL3739335, “Phosphonooxymethyl Prodrug of Triptolide: Synthesis, Physicochemical Characterization, and Efficacy in Human Colon Adenocarcinoma and Ovarian Cancer Xenografts” (J Med Chem, 2015).
Active and inactive are the calls of the source. No cut-off for these calls is given here.

Key:
[1] = Chemical stability of the compound in buffer assessed as compound remaining at pH 1 after 1 hr by HPLC analysis; assay type: physicochemical; details: read-out: Stability
alkaline phosphatase = biological target: T1, alkaline phosphatase (Bos taurus, UniProt P09487); assay: Half life of the compound in glycine buffer assessed as bovine intestinal mucosal alkaline phosphatase-mediated compound degradation at pH 9.8; assay type: ADME; details: cattle
T1 sequence (P09487 whole entry): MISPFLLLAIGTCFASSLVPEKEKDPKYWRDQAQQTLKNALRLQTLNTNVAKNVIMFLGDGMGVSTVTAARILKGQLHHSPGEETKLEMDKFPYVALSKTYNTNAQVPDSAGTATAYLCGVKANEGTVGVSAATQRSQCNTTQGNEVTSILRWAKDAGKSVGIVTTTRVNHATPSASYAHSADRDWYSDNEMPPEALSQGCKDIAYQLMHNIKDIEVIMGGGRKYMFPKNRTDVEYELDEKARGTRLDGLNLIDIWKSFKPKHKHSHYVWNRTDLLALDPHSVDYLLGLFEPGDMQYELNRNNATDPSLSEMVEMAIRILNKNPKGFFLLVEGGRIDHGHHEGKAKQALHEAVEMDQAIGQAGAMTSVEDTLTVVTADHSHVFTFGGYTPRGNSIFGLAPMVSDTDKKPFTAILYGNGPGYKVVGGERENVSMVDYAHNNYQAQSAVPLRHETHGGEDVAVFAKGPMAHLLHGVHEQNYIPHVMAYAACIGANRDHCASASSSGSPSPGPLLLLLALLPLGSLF
Summary of the method: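 Conversion in glycine buffer pH 9.8 with alkaline phosphatase from bovine intestinal mucosa; loss of compound and formation of triptolide followed, first-order fit for half-life. Control run in same buffer without enzyme for 1 h.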

[2] = Chemical stability of the compound in buffer assessed as pseudo-first-order rate constant at 25 degC at pH 7.4 by Arrhenius plot analysis; assay type: physicochemical
Summary of the method: (§1)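 Pseudo-first-order kobsd at each temperature was fitted to an Arrhenius plot, which was extrapolated to 25 and 4 °C. t1/2 and t90 (time for 10% loss) were calculated from the extrapolated kobsd.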

[3] = Chemical stability of the compound in buffer assessed as compound remaining at pH 2 after 2 hrs by HPLC analysis; assay type: physicochemical; details: read-out: Stability
[4] = Half life of the compound in buffer at 25 degC at pH 7.4; assay type: ADME; summary of the method: as §1
[5] = Chemical stability of the compound in buffer assessed as compound remaining at pH 2 after 24 hrs by HPLC analysis; assay type: physicochemical; details: read-out: Stability
[6] = Chemical stability of the compound in buffer assessed as compound remaining at pH 2 after 8 hrs by HPLC analysis; assay type: physicochemical; details: read-out: Stability
[7] = Chemical stability of the compound in buffer assessed as compound remaining at pH 6 after 24 hrs by HPLC analysis; assay type: physicochemical; details: read-out: Stability
Mus musculus [8] = assay: Toxicity in athymic nude mouse xenografted with human A2780 cells assessed as morbidity at 0.6 to 0.9 mg/kg, po administered for 30 days; assay type: organism-based; details: in vivo, 720 h
Summary of the method: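 Female athymic nude mice, 7–9 weeks old, received 2.5 × 10^6 A2780 cells subcutaneously in the flank in 50% Matrigel/RPMI 1640. Mice were randomized at a mean tumor volume of 188 mm3, 10 per group. Daily oral gavage in USP saline (0.2 mL) for 30 days, dosed on group-mean body weight. Clinical signs, survival and body weights were recorded.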

[9] = Stability of the compound in simulated intestinal fluid assessed as compound remaining at pH 7.5 after 2 hrs by HPLC analysis; assay type: ADME; details: read-out: Stability
Summary of the method: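 Drug incubated in simulated gastric fluid or simulated intestinal fluid and sampled at 0, 1, 2, 4, 8 and 24 h. Percent remaining was measured by reversed-phase C18 HPLC with photodiode-array detection, using a 20-min gradient of 10–70% acetonitrile against 10 mM sodium phosphate buffer at pH 7.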

[10] = Chemical stability of the compound in buffer assessed as compound remaining at pH 6 after 2 hrs by HPLC analysis; assay type: physicochemical; details: read-out: Stability
Mus musculus [11] = assay: Toxicity in athymic nude mouse xenografted with human HT-29 cells assessed as mortality at 0.9 mg/kg, ip administered for 4 weeks; assay type: organism-based; details: in vivo, 672 h
Summary of the method: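 Female athymic nude mice, 7–9 weeks old, received 1.74 × 10^6 HT-29 cells subcutaneously in the right flank in 50% Matrigel/McCoy's 5A. Randomized at 110 mm3, 10 per group. Intraperitoneal dosing in USP saline (0.2 mL) over a 28-day period on the stated schedule. Body weights were taken twice weekly; clinical signs and survival were recorded.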

A2780 = assay: Antitumor activity against human A2780 cells xenografted in athymic nude mouse at 0.6 to 0.9 mg/kg, ip and po administered for 30 days; assay type: functional, organism-based
Summary of the method: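 Female athymic nude mice, 7–9 weeks, implanted s.c. on right or left flank with 2.5 × 10^6 A2780 cells (ECACC, mycoplasma/rodent-pathogen tested) in 50% Matrigel/50% RPMI 1640; randomized at mean tumor 188 mm3, 10/group. Dosed daily for 30 days IP or by oral gavage in USP saline, 0.2 mL. Tumor volume by caliper (L × W2/2), tumor weight at necropsy, survival, body weight.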

[12] = Chemical stability of the compound in buffer assessed as compound remaining at pH 7.4 after 8 hrs by HPLC analysis; assay type: physicochemical; details: read-out: Stability
[13] = Chemical stability of the compound in buffer assessed as compound remaining at pH 7.4 after 4 hrs by HPLC analysis; assay type: physicochemical; details: read-out: Stability

SMILES: CC(C)[C@]12O[C@H]1[C@@H]1O[C@]13[C@]1(O[C@H]1C[C@H]1C4=C(CC[C@@]13C)C(=O)OC4)[C@@H]2OCOP(=O)([O-])[O-].[Na+].[Na+] [MINNELIDE]
- remaining at 1 h [1]: 89%
- half-life (alkaline phosphatase): 2 min
- K [2]: 8.6 ×10⁻⁵ /hr
- remaining at 2 h [3]: 97%
- t1/2 [4]: 0.92 yr
- remaining at 24 h [5]: 83%
- remaining at 8 h [6]: 94%
- remaining at 24 h [7]: 99%
- Activity (Mus musculus [8]): Toxic
- remaining at 2 h [9]: 100%
- remaining at 2 h [10]: 100%
- Activity (Mus musculus [11]): Toxic
- Activity (A2780): Active
- remaining at 8 h [12]: 100%
- remaining at 4 h [13]: 100%
